The source of these data is article PMC8769552 (Science Advances, 2022).

One experiment deals with HeLa cells. The experiment can be described thus: Histone lactylation and acetylation in HeLa cells after inhibitor treatment. The experiment is classed as cell-based, human. The following applies: 5-hour treatment, TMP195 5 μM, NAM 10 mM; for global histone lactylation levels: sodium butyrate 2 mM, TSA 1 μM, apicidin 1 μM. In a few lines: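 HeLa cells treated 5 h with pan-HDAC inhibitors (2 mM or 1 μM), HDAC1–3-selective inhibitor (1 μM), class IIa-selective inhibitor (5 μM) or pan-sirtuin inhibitor (10 mM). Histone lactylation and acetylation by Western blot: blocked in 3% BSA/TBST 1 h at RT, primary antibody overnight at 4°C, LI-COR secondary 1:10,000 for 1 h, Odyssey imaging.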

Experiment [1] has as its system HEK293T whole-cell lysates. The experiment in a line: Fluorogenic lysate deacylase assay. The experiment is classed as biochemical, human. The following applies: 37°C, 60 min; for conversion of AMC substrate by whole-cell lysate: substrate 50 μM, lysate 30 μg per well, NAD+ 500 μM, tris buffer, n = 4.
Another experiment concerns HDAC3. The experiment is classed as biochemical, human. The following applies: acid-extracted histones from HeLa cells, recombinant HDAC3. The gist of the method: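 Histones acid-extracted from HeLa cells (hypotonic sucrose/Triton wash, no-salt EDTA/EGTA step, 0.2 M H2SO4 overnight at 4°C, 20% TCA precipitation). 20 μg histones incubated with 0.2 μg recombinant human HDAC at 37°C for 1 or 4 h in tris buffer (50 mM tris/Cl, 137 mM NaCl, 2.7 mM KCl, 1 mM MgCl2, pH 8). Stopped by boiling 5 min in loading buffer; Western blot readout.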

A further experiment concerns HDAC1–3. The experiment in a line: Fluorogenic substrate screening assay. The experiment is classed as biochemical, human. The following applies: substrate 50 μM, HDACs 50 nM, tris buffer, 37°C, 60 min; n = 2.
Another experiment concerns the target HDAC1 (Homo sapiens, UniProt Q13547). The experiment in a line: Fluorogenic Michaelis-Menten assay. The experiment is classed as biochemical. As to conditions: K(D-la) versus K(L-la), Ac-LGK-AMC; stated for HDAC1/2.
For a further experiment, the system named is HDAC2. The experiment in a line: Fluorogenic Michaelis-Menten assay. The experiment is classed as biochemical, human. The following applies: K(D-la) versus K(L-la), Ac-LGK-AMC; stated for HDAC1/2.
A further experiment has as its target HDAC3/NCoR2 (Homo sapiens, UniProt O15379+Q9Y618). The experiment can be described thus: Fluorogenic Michaelis-Menten assay. The experiment is classed as biochemical. As to conditions: K(D-la) versus K(L-la), Ac-LGK-AMC.

Chain of HDAC1 (Q13547 whole entry): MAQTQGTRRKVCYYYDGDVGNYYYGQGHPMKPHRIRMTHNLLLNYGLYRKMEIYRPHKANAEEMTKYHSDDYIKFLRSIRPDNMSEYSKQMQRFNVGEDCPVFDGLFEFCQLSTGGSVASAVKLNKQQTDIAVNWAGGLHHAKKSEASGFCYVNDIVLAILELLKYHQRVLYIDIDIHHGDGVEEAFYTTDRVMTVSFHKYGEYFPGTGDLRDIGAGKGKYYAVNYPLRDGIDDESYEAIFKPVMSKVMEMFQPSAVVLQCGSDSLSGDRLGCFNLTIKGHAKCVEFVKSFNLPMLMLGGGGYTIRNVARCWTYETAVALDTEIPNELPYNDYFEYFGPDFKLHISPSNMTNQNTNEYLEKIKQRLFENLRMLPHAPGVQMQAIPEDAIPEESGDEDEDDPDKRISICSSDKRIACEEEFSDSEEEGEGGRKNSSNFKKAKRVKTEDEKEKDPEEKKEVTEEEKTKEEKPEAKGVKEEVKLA
Chain of HDAC3/NCoR2 (O15379 whole entry): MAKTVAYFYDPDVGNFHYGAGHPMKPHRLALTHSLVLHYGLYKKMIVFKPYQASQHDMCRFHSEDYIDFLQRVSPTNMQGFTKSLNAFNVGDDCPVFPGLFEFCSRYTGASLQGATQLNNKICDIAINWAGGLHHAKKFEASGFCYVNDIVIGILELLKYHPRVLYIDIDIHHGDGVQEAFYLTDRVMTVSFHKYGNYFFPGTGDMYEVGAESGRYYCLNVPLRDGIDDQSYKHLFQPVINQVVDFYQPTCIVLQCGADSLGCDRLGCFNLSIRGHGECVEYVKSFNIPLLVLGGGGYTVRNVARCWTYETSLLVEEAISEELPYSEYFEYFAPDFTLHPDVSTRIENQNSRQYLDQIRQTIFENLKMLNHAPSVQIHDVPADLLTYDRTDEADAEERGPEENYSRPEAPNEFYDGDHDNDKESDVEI
Chain of HDAC3/NCoR2 (Q9Y618 389-480 partner limits assumed): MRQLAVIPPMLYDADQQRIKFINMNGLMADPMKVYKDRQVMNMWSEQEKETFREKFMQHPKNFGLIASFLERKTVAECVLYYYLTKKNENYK

`NC(=O)c1cccnc1` [NAM, nicotinamide]: in the experiment on HeLa cells, the “histone Kac levels” value is given as “does not affect histone Kac levels” and the “global histone lactylation levels” value is given as “failed to affect histone lactylation levels substantially”. Further, the “effect of inhibitor on lysate deacylation of 1a–c” value in experiment [1] (NAM 10 mM, substrates 50 μM) is listed as “did not substantially change the outcome of the deacylation events”.

Regarding `CCC(=O)CCCCC[C@@H]1NC(=O)[C@H]2CCCCN2C(=O)[C@H]([C@@H](C)CC)NC(=O)[C@H](Cc2cn(OC)c3ccccc23)NC1=O` [apicidin], in the experiment on HeLa cells, the “global histone lactylation levels” value is recorded as “enhanced lactylation”. Besides, in the experiment on HDAC3, the “inhibition of HDAC3-mediated decrease of global histone lactylation” value was “could be inhibited”.

As for `CC(/C=C/C(=O)NO)=C\[C@@H](C)C(=O)c1ccc(N(C)C)cc1` [TSA, trichostatin A], in the experiment on HeLa cells, the “global histone lactylation levels” value is listed as “increased global histone lactylation levels”. Further, the “inhibition of HDAC3-mediated decrease of global histone lactylation” value in the experiment with HDAC3 was “could be inhibited”.

For Ac-Gln-Pro-Lys-Lys(L-La)-AMC [4b], the “deacylase activity (AMC release)” value in the experiment on HDAC1–3 is “measurable activity”.

Regarding `CCCC(=O)[O-].[Na+]` [sodium butyrate], the “global histone lactylation levels” value in the experiment on HeLa cells is recorded as “increased global histone lactylation levels”.

Ac-Leu-Gly-Lys(D-La)-AMC [2c]: the figures for the “fold higher kcat/KM for 2c than for 2b” value at HDAC1, with HDAC2 and at HDAC3/NCoR2 were over 6 fold, over 6 fold and 3.5 fold, respectively.

Consider Ac-Ala-Pro-Arg-Lys(D-La)-AMC [1c], for which the “conversion of AMC substrate by whole-cell lysate” value in experiment [1] is “converted to a larger extent than its K(L-la) counterpart”.

Turning to Ac-Ala-Pro-Arg-Lys(L-La)-AMC [1b], the “conversion of AMC substrate by whole-cell lysate” value in experiment [1] is reported as “able to remove the lactyl modifications, albeit to a lower extent than the corresponding Kac modification”.

As for `CC(C)(CNC(=O)c1cccc(-c2noc(C(F)(F)F)n2)c1)c1coc(-c2ccccc2)n1` [TMP195], in the experiment on HeLa cells, the “histone Kac levels” value is recorded as “lack of effect” and the “global histone lactylation levels” value was “failed to affect histone lactylation levels substantially”.
